Reference: PMC9516696 (RSC Advances, 2022)
“Also recorded” adds a separate entry of the source.

Legend:
[1] = system: HaCat (human keratinocyte); test: MTT cytotoxicity assay, HaCat; format: cell-based; conditions: 24 h
Procedure, shortened: (§1)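 Cells (1 × 10^4 per well in 0.2 mL medium) were exposed to test compounds, pre-dissolved in DMSO, at 0.01–1 mM for 24 h. Compounds were then washed out with three PBS washes, and MTT was read at once. Five replicates per concentration, each repeated at least three times; IC50 given as mean + SD. MCF7, A549 and HaCaT were grown in DMEM with 10% FBS and 1% streptomycin/penicillin. DU-145 and HEK293T were grown in MEM with 10% FBS. All cultures were kept at 37 °C, 5% CO2.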

[2] = system: DU-145 cell line (human prostate carcinoma); test: MTT cytotoxicity assay, DU-145; format: cell-based
Procedure, shortened: as §1

[3] = system: DU-145 cells; test: ROS generation, H2DCF-DA assay; format: cell-based, human; conditions: DU-145, 24, 48 and 72 h, c = 1 μM
Procedure, shortened: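 DU-145 prostate carcinoma cells grown in MEM with 10% FBS at 37 °C, 5% CO2, seeded in 96-well plates. Cells were exposed continuously to test compound (copper complexes or free ligands), then loaded with the H2DCF-DA probe. ROS was read by fluorescence, with work done in darkness. Signal was related to an untreated negative control and an extra-H2O2 positive control.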

[4] = system: HEK293T and HaCat normal cell lines; test: Cytotoxicity toward normal cell lines, stated in words; format: cell-based, human
Procedure, shortened: as §1

[5] = system: MCF7 cell line (human breast adenocarcinoma); test: MTT cytotoxicity assay, MCF7; format: cell-based
Procedure, shortened: as §1

[6] = system: DU-145 cells; test: Mitochondrial membrane potential, JC-10 assay; format: cell-based, human; conditions: DU-145, compounds at IC50, 24 h, JC-10 emission ratio 570 nm/530 nm
Procedure, shortened: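 DU-145 cells were seeded at 1 × 10^4 per 0.2 mL. After 24 h the medium was replaced with test compound solutions, gentamicin (0.5 mg mL−1, positive control) or ciprofloxacin (10 μg mL−1, negative control), then incubated 24 h at 37 °C, 5% CO2. Cells were PBS-washed twice and loaded with JC-10 for 1 h. Emission read at λex 540/λem 570 nm and λex 485/λem 530 nm; red/green ratio reported as mean + SD.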

[7] = system: A549 cell line (human lung adenocarcinoma); test: MTT cytotoxicity assay, A549; format: cell-based
Procedure, shortened: as §1

[8] = system: HEK293T cell line (human embryonic kidney); test: MTT cytotoxicity assay, HEK293T; format: cell-based; conditions: 24 h
Procedure, shortened: as §1

[9] = Stability in DMSO/H2O; format: physicochemical
Procedure, shortened: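 UV-Vis spectra of the complexes in DMSO/H2O (9:1, v/v) at room temperature, recorded right after dissolving and at 48 and 96 h. Full range recorded at 10−6 M; d–d bands recorded at 10−4 M.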

[10] = Stability in DMSO solution by FT-IR; format: physicochemical; conditions: 2% solution in DMSO, 0-96 h, qualitative
Procedure, shortened: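 ATR FT-IR of 2% solutions of the complexes in DMSO, one drop on the diamond plate, recorded at 1, 24, 48, 72 and 96 h. Settings: 2 cm−1 resolution, 128 scans, 4000–400 and 600–100 cm−1, room temperature. Solution spectra were compared with the solid-state spectra; qualitative only.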

[11] = HaCat, non-cancerous cell line, MTT
[12] = DU145, cancer cell line, 24 h, MTT
[13] = MCF7, cancer cell line, 24 h, MTT
[14] = A549, cancer cell line, 24 h, MTT
[15] = HEK293T, non-cancerous cell line, MTT

Compound | IC50 [1, 11] [µM] | IC50 [2, 12] [µM] | Activity toward DU-145 cancer cells [2] | ROS generation compared to negative control (order) [3] | Toxicity towards normal (healthy) cells [4] | IC50 [5, 13] [µM] | Reduction of mitochondrial membrane potential [6] | IC50 [7, 14] [µM] | IC50 [8, 15] [µM] | IC50 ([1]; Homo sapiens, HaCaT) [µM] | IC50 ([2]; Homo sapiens, DU-145, 24 h) [µM] | IC50 ([5]; Homo sapiens, MCF7, 24 h) [µM] | IC50 ([7]; Homo sapiens, A549, 24 h) [µM] | IC50 ([8]; Homo sapiens, HEK-293T) [µM] | Stability in DMSO/H2O solution ([9]; DMSO/H2O 9:1 v/v, room temperature, 0 min, 48 h and 96 h, UV-Vis) | Structure after dissolving in biological medium ([9]; biological medium, confirmed by UV-Vis and FT-IR) | Stability in DMSO solution [10]
trans-[CuCl2(etpy)2] [Complex 1] | > 1000 | > 1000 | inactive | complex 1 > complex 3 > 2-pyridineethanol > 2-ethylpyridyne | did not exhibit toxicity; also recorded: nontoxic | > 1000 | least effect | > 1000 | > 1000 |  |  |  |  |  |  |  | 
OCc1ccccn1 [2-Pyridinemethanol, 2-pyridinemethanol] |  |  |  |  |  |  |  |  |  | > 1000 | > 1000 | > 1000 | > 1000 | > 1000 |  |  | 
[Cu4OCl6(etpy)4] [Complex 2] | > 1000 | > 1000 | inactive |  |  | > 1000 |  | > 1000 | > 1000 |  |  |  |  |  | turns into complex 1 | adopts the same structure as compound 1 | turns into complex 1
CCc1ccccn1 [2-Ethylpyridine, 2-ethylpyridine] |  |  |  | complex 1 > complex 3 > 2-pyridineethanol > 2-ethylpyridyne |  |  | most significantly reduced |  |  | > 1000 | > 1000 | > 1000 | > 1000 | > 1000 |  |  | 
OCCc1ccccn1 [2-Pyridineethanol, 2-pyridineethanol] |  |  |  | complex 1 > complex 3 > 2-pyridineethanol > 2-ethylpyridyne |  |  | most significantly reduced |  |  | > 1000 | > 1000 | > 1000 | > 1000 | > 1000 |  |  | 
N.N.[Cl][Pt][Cl] [Cisplatin, cisplatin, reference compound] | 13.3 ± 1.1 | 98.3 ± 1.3 |  |  |  | 50.9 ± 2.6 |  | 57 ± 1.3 | 21 ± 1.8 |  |  |  |  |  |  |  | 
